One assay has as its system P388. Briefly: Cytotoxicity against mouse P388 cells. Format: functional. The settings on record: read-out: ED50 (the source's name). The essentials: (§1)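 Cytotoxicity assay run as previously described, with test compounds at three concentrations (50, 5 and 0.5 µg/mL). HT29 cells are human colon adenocarcinoma. P-388 cells are mouse lymphocytic leukemia, supplied by J. M. Pezzuto.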

A further assay deals with HT-29. Briefly: Cytotoxicity against human HT-29 cells. Format: functional. Particulars: read-out: ED50 (the source's name). The essentials:
as §1

Converted amounts (≈) assume the structure as drawn. Bounds are passed on as bounds.

In the case of `CC(=O)[C@H]1[C@H](O)CCC2=C[C@@H](O)C[C@H](C)[C@]21C` [LAEVINOL C], the EC50 with P388 and with HT-29 was above 5 µg/mL in each case.
Turning to `CC(=O)[C@H]1C(=O)CCC2=C[C@@H](O)C[C@H](C)[C@]21C` [LAEVINOL E], the EC50 in the assay on P388 and in the assay with HT-29 was above 5 µg/mL each time.
Take `CC(=O)[C@H]1[C@H](O)CC[C@]23O[C@H]2[C@H](O)C[C@H](C)[C@@]13C` [LAEVINOL G]: the EC50 with P388 and in the assay with HT-29 was above 5 µg/mL in each case.
In the case of `CC(=O)O[C@@H]1C(=O)CCC2=CC(=O)C[C@H](C)[C@@]2(C)/C=C\1C` (single isomer, unassigned) [LAEVINONE A], the EC50 in the assay with P388 and with HT-29 was above 5 µg/mL in each case.
Take `CC(=O)[C@H]1[C@H](O)CC[C@]23O[C@H]2CC[C@H](C)[C@@]13C` [LAEVINOL H]: the EC50 in the assay on P388 and in the assay on HT-29 was above 5 µg/mL each time.
Regarding `CC(=O)[C@@H]1C(=O)CC[C@]23O[C@H]2[C@H](O)C[C@H](C)[C@@]13C`, the EC50 in the assay with P388 and in the assay with HT-29 was above 5 µg/mL in each case.
Turning to `CC(=O)[C@H]1[C@@H](O)CCC2=C[C@H](O)C[C@H](C)[C@]21C` [LAEVINOL D], the EC50 in the assay with P388 and in the assay on HT-29 was above 5 µg/mL in each case.
In the case of `CC(=O)[C@H]1[C@@H](OC=O)CCC2=C[C@@H](O)C[C@H](C)[C@]21C` [LAEVINOL A], the EC50 in the assay on P388 and in the assay on HT-29 was above 5 µg/mL each time.
Regarding `CC(=O)[C@H]1[C@@H](O)CCC2=C[C@@H](O)C[C@H](C)[C@]21C` [LAEVINOL B], the EC50 with P388 and with HT-29 was above 5 µg/mL each time.
For `CC(=O)[C@H]1[C@H](O)CC[C@]23O[C@H]2[C@@H](O)C[C@H](C)[C@@]13C` [LAEVINOL F], the EC50 in the assay on P388 and with HT-29 was above 5 µg/mL throughout.
As to `C[C@H]1CCC=C2CCC(C(C)(O)CO)=C[C@@]21C` (some centres not stated), the EC50 in the assay on P388 turned out to be 0.21 µg/mL (≈ 0.888 µM); in the assay on HT-29, 0.33 µg/mL (≈ 1.4 µM).

The record behind these values is ChEMBL document CHEMBL1151279, “Sesquiterpenoids and norsesquiterpenoids from the Formosan soft coral Lemnalia laevis” (2005).
